Laboratory results from ChEMBL document CHEMBL1150223, “Neuroprotective constituents from Hedyotis diffusa” (2001).

What was measured:
Format in all cases: functional
Conditions in all cases: read-out: Activity
[1] = Neuroprotective activity against glutamate-stimulated rat cortical cells assessed as cell viability at 0.1 uM after 1 hr by LDH assay relative to control
How it was run: (§1)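 Mixed cortical cultures from 17- to 19-day fetal Sprague-Dawley rats, grown 2 weeks in DMEM/10% FCS, with 5-fluorodeoxyuridine 50 µM from day 3. Cells were washed, given sample in DMSO (0.1% final) for 1 h, then 50 µM glutamate plus sample for 24 h. Medium LDH was read at 450 nm. Viability is relative to glutamate-only and vehicle control; mean ± SEM, three experiments.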

[2] = Neuroprotective activity against glutamate-stimulated rat cortical cells assessed as cell viability at 1 uM after 1 hr by LDH assay relative to control; how it was run: as §1
[3] = Neuroprotective activity against glutamate-stimulated rat cortical cells assessed as cell viability at 10 uM after 1 hr by LDH assay relative to control; how it was run: as §1

SMILES	viability at 0.1 µM [1] [%]	viability at 1 µM [2] [%]	viability at 10 µM [3] [%]
COC(=O)C1=CO[C@@H](O[C@@H]2O[C@H](CO)[C@@H](O)[C@H](O)[C@H]2O)[C@@H]2C(CO)=C[C@@H](OC(=O)/C=C/c3ccc(OC)cc3)[C@H]12	65.4	71.8	52.8
O=c1c(O[C@@H]2O[C@H](CO)[C@H](O)[C@H](O)[C@H]2O[C@@H]2O[C@H](CO)[C@@H](O)[C@H](O)[C@H]2O)c(-c2ccc(O)c(O)c2)oc2cc(O)cc(O)c12	48.2	66	54
COC(=O)C1=CO[C@@H](O[C@@H]2O[C@H](CO)[C@@H](O)[C@H](O)[C@H]2O)[C@@H]2C(CO)=C[C@@H](OC(=O)/C=C\c3ccc(O)cc3)[C@H]12	6.9	25.7	6.3
O=c1c(O[C@@H]2O[C@H](CO)[C@H](O)[C@H](O)[C@H]2O[C@@H]2O[C@H](CO)[C@@H](O)[C@H](O)[C@H]2O)c(-c2ccc(O)cc2)oc2cc(O)cc(O)c12	4.6	27	25.2
COc1cc(/C=C/C(=O)OC[C@H]2O[C@@H](O[C@H]3[C@H](Oc4c(-c5ccc(O)c(O)c5)oc5cc(O)cc(O)c5c4=O)O[C@H](CO)[C@H](O)[C@@H]3O)[C@H](O)[C@@H](O)[C@@H]2O)ccc1O	62.7	72.9	75
COC(=O)C1=CO[C@@H](O[C@@H]2O[C@H](CO)[C@@H](O)[C@H](O)[C@H]2O)[C@@H]2C(CO)=C[C@@H](OC(=O)/C=C\c3ccc(OC)cc3)[C@H]12	28.8	54.6	23.7
COc1cc(/C=C/C(=O)OC[C@H]2O[C@@H](O[C@H]3[C@H](Oc4c(-c5ccc(O)c(O)c5)oc5cc(O)cc(O)c5c4=O)O[C@H](CO)[C@@H](O)[C@@H]3O)[C@H](O)[C@@H](O)[C@@H]2O)ccc1O	62.9	71.5	73.7
COc1cc(/C=C/C(=O)OC[C@H]2O[C@@H](O[C@H]3[C@H](Oc4c(-c5ccc(O)cc5)oc5cc(O)cc(O)c5c4=O)O[C@H](CO)[C@H](O)[C@@H]3O)[C@H](O)[C@@H](O)[C@@H]2O)ccc1O	25.2	66.9	25.2
COC(=O)C1=CO[C@@H](O[C@@H]2O[C@H](CO)[C@@H](O)[C@H](O)[C@H]2O)[C@@H]2C(CO)=C[C@@H](OC(=O)/C=C/c3ccc(O)cc3)[C@H]12	14.5	62.2	26.8
